A selection: hits, their analogues and other compounds. The true share with any hit is near 3.8%.
KCNK3 inh: human KCNK3 channel inhibitors, primary screen, CHO cells, FluxOR thallium flux, B-score | AID 602410, 2012 | FluxOR fluorescence; hits give low values | Potassium channel subfamily K member 3 (Homo sapiens), O14649 | B-score at 10 µM | hit rate 0.84% among 340,000;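 active means B-score under library mean minus 4 SD, starting fluorescence ratio at most library mean plus 5 SD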;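 further: more negative B-score means stronger inhibition of thallium flux through KCNK3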
Target sequence (O14649 whole entry, looked up): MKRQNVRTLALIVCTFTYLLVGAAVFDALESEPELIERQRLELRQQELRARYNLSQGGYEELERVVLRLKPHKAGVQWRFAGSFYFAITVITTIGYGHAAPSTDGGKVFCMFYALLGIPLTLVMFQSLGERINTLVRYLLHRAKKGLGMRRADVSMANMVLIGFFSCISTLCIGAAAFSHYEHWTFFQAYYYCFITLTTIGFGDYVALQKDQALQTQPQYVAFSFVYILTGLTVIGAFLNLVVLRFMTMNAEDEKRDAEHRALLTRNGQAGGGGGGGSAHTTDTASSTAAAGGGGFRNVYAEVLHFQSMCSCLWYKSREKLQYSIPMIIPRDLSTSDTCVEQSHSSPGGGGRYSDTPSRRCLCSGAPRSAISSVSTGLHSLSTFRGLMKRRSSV
KCNK9 block: KCNK9 potassium channel inhibitors, primary screen, HEK293 cells, thallium flux; FluxOR thallium flux fluorescence; hits give low values; B-score at 10 µM; hit rate 1.2% among 310,000; Potassium channel subfamily K member 9 (Homo sapiens), Q9NPC2;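 active means ratio B-score over 3 SD below the library mean, with starting fluorescence within 5 SD of its mean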;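 further: negative B-score means less thallium flux so channel inhibition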
KCNQ1 act: potentiators or activators of KCNQ1 channel, primary screen, cell-based, thallium flux, high-throughput. Potassium voltage-gated channel subfamily KQT member 1 (Homo sapiens), P51787. CHO-K1 KCNQ1, thallium flux FluxOR fluorescence; hits give high values. B-score at 10 µM. hit rate 0.35% among 310,000;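 active means fluorescence ratio B-score, a plate-corrected score, at least three library SD, with initial intensity B-score within 5 SD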
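System: CHO-K1 cells stably expressing KCNQ1 / Medium: assay buffer for compound exposure, DMSO matched across wells / Reagent: thallium- and potassium-containing depolarizing buffer / Compound: one concentration, matched DMSO / Incubation: 20 min compound pretreatment at room temperature / Measured by: kinetic FluxOR fluorescence, 10 s baseline plus 110 s post-stimulus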
Kir21 inh: inhibitors of mouse Kir2.1 inward-rectifier potassium channel. HEK293-Kir2.1, FluxOR thallium flux fluorescence; hits give low values. B-score at 10 µM. hit rate 0.85% among 310,000. AID 1672, 2009;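 active means fluorescence ratio B-score at or below minus 3 SD of library scores, with starting-brightness B-score within 2 SD, cut at about -4.2 in these data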;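 further: channel flux triggered by added potassium and thallium sulfate stimulus; B-score of peak minus minimum fluorescence over baseline after thallium stimulus; more negative B-score means stronger Kir2.1 block with less thallium influx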
hERG rescue: hERG rescue from dofetilide block, primary screen, cell-based, CHO-hERG, FluxOR thallium flux, dofetilide IC70; Voltage-gated inwardly rectifying potassium channel KCNH2 (Homo sapiens), Q12809; dofetilide IC70 present; activation (rescue from dofetilide block), less the hit threshold, % at 10 µM; hit rate 0.51% among 310,000;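 active means activation above the mean of controls blocked by dofetilide plus 5 SD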;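 further: thallium influx through hERG after potassium depolarization seen as dye fluorescence rise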
KCNQ1 block: inhibitors of human KCNQ1 channel, primary screen, cell-based, thallium flux, high-throughput; Potassium voltage-gated channel subfamily KQT member 1 (Homo sapiens), P51787; CHO-K1 KCNQ1, FluxOR thallium flux fluorescence; hits give high values; B-score at 10 µM; hit rate 1.3% among 310,000; AID 2642, 2010;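 active means compounds whose thallium flux B-score, printed positive for inhibition, exceeds three library SD while starting fluorescence stays within three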;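 further: channel opened by potassium depolarization with thallium stimulus after 20 min compound exposure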
Numbers stand for hits; n = inactive; x = no result shown.

SMILES	KCNK3 inh	KCNK9 block	KCNQ1 act	Kir21 inh	hERG rescue	KCNQ1 block
O=C(NNc1c(F)c(F)cc(F)c1F)c1cc2ccccc2oc1=O	n	n	n	n	9.9	n
Cn1c(=O)[nH]c(=O)c2c1nc(N1CCN(c3cccc(Cl)c3)CC1)n2CCCc1ccccc1	x	n	n	n	n	n
COc1ccc(OC)c(NC(=O)c2cccnc2Sc2cc(C)ccc2C)c1	n	-7.59	n	n	n	n
Cc1ccc(C(=O)NC(=S)N2CCN(c3cc(C)ccc3C)CC2)cc1	n	n	n	n	7.7	n
Cc1ccc(NS(=O)(=O)c2ccccc2Cl)c2c1CC(C)(C)O2	n	n	n	-4.4	n	n
COc1ccc(N(Cc2cc3ccccc3[nH]c2=O)S(=O)(=O)c2ccc(OC)cc2)cc1	n	-7.2	n	n	n	n
c1ccc(C(c2ccccn2)c2ccccn2)cc1	n	n	n	n	n	n
COc1ccc(NC(=O)CN(C)CCOc2ccc(Cl)cc2)cc1OC	n	n	n	n	n	n
Cc1ccc(NC(=O)CNC(=O)c2cccs2)nc1	n	n	n	n	n	n
Cc1cccc(Cn2c(O)c(N=NC(=S)Nc3ccccc3F)c3ccccc32)c1	n	n	8	n	27	n
O=C(COC(=O)CCC(=O)c1ccc(F)cc1)Nc1ccc2[nH]c(=O)[nH]c2c1	n	n	n	n	n	n
COc1ccc(C(C)=O)cc1COc1cccc2c1OC(C)(C)C2	n	n	n	-5.01	n	n
Cc1nc2c3cc(F)ccc3n(Cc3ccccc3F)c2s1	n	-8.04	n	n	n	n
CCc1nc2c(c(=O)c3ccccc3n2C)c(=O)n1CCc1ccc(OC)cc1	x	-12	n	n	n	7
CC(=O)Oc1ccc(C(c2ccc(OC(C)=O)cc2)c2ccccn2)cc1	n	n	n	-4.3	n	n
O=C(Cc1noc2ccccc12)NNC(=S)Nc1ccc(Cl)cc1	n	n	n	n	n	n
CCC1CCC2(CC1)NC(CO)(CO)CO2 (centres undefined)	n	n	8	n	n	n
O=C(COc1ccccc1[N+](=O)[O-])NCC1COc2ccccc2O1 (centres undefined)	n	x	x	x	x	x
CC(=O)c1ccc(OCCCC(=O)N2CCN(S(=O)(=O)c3ccc(C(C)C)cc3)CC2)cc1	n	n	n	n	n	n
CC(NC(=O)COC(=O)c1ccc(Br)o1)c1ccccc1 (centres undefined)	n	x	x	x	x	x
Cc1cccc(OCCn2nnc3ccccc32)c1C	n	n	n	n	n	n
Cc1cccc(N=Nc2c(C)c(C#N)c(O)[nH]c2=O)c1	n	n	n	n	n	n
CCN(CC)CC(=O)Nc1sc(C)c(C)c1C(=O)c1ccc(C)cc1	n	n	n	n	n	6
CC(Cc1cccs1)NC(=O)Nc1ccc(F)cc1 (centres undefined)	n	-6.6	n	n	n	n
COc1ccccc1NC(=O)Nc1cc(F)ccc1F	n	n	n	n	n	n
SMILES	KCNK3 inh	KCNK9 block	KCNQ1 act	Kir21 inh	hERG rescue	KCNQ1 block
S=c1[nH]c(-c2ccc(Cl)cc2)cs1	n	n	17	n	87	n
N#Cc1c(SCC(=O)Nc2cccc(C(F)(F)F)c2)sc2c(O)cc(=O)[nH]c12	n	n	n	n	n	n
CC(=O)C1=C(c2ccccc2)NC(=O)NC1c1cccs1 (centres undefined)	n	n	n	n	n	n
CCN(CC)C(=O)COc1ccc2oc(-c3ccco3)cc(=O)c2c1	n	n	n	n	n	n
COc1ccc(C)cc1Nc1n[n+](-c2ccccc2)c(-c2ccc(OC)c(OC)c2OC)s1	n	n	n	-4.9	n	11
Cc1ccc2c(c1)C1CN(C)CCC1N2C(=O)Nc1ccc(Cl)cc1 (centres undefined)	n	n	n	n	n	7
Cc1ccccc1NC(=O)COC(=O)CN1C(=O)NC(C)(C)C1=O	n	n	n	n	n	n
CC(=N/O)/C(C)=N\NC(=O)c1ccccn1	n	n	n	n	n	8
COc1ccc(-c2csc3ncnc(N4CCN(c5cccc(Cl)c5)CC4)c23)cc1	n	n	n	n	n	6
Cc1ccnc(N/C=C(\C#N)c2nc(-c3cccc(Br)c3)cs2)c1	n	n	n	n	n	n
COc1cccc(/C=C/C(=O)c2ccc(C)c([N+](=O)[O-])c2)c1	n	n	n	-5.75	n	n
Cc1ccc(C(=O)COC(=O)C2CC(=O)N(c3nc(-c4ccccc4)cs3)C2)cc1 (centres undefined)	n	n	n	n	n	n
CCN1C(=O)C(O)(CC(=O)c2cccc(-n3cccc3)c2)c2ccccc21 (centres undefined)	n	n	n	n	n	n
Cn1ccnc1C(=O)Cc1ccc([N+](=O)[O-])cc1	n	n	n	n	n	n
O=C1C2C3CCC(C3NCc3ccccc3)C2C(=O)N1Cc1ccccc1 (centres undefined)	n	n	n	n	n	6
CN(Cc1ccccc1N1CCCC1)C(=O)c1cc2cc(Cl)ccc2o1	-9.49	x	x	x	x	x
Cc1c(Cl)cccc1NC(=O)CSc1ncnc2c1cnn2CCc1ccccc1	n	n	n	n	n	n
Cc1cc(Oc2ccc(C)c(Cl)c2)nc(SCC(=O)c2ccccc2)n1	n	-7.2	n	n	n	n
CC1(C)CC(=O)C2=C(C1)N=C1SCCC(=O)N1C2c1cccc([N+](=O)[O-])c1 (centres undefined)	n	n	n	n	n	n
Cc1nc(NCCc2ccc(O)cc2)c2nnn(Cc3ccccc3)c2n1	n	n	n	n	9.1	n
Cc1ccc(S(=O)(=O)Nc2ccccc2-c2ccccc2NS(=O)(=O)c2ccc(C)cc2)cc1	n	n	n	n	n	7
Cn1c(=O)c2c(ncn2CC(=O)OCc2ccccc2)n(C)c1=O	n	n	n	n	5.3	n
O=C(O)c1cc(Cl)c2ccccc2c1O	n	n	n	n	n	6
CC(C)(C)c1cc(C(=O)NNC(=O)c2ccc(Cl)cc2)no1	n	n	18	n	5.7	n

Screening data from PubChem.
